# Only some compounds are listed: those with a hit (about 1.9% of all), similar ones and a draw of the others.
# MBD2 inh = inhibitors of MBD2 binding to methylated DNA, primary screen, biochemical, TR-FRET, DNA-binding domain, human; Methyl-CpG-binding domain protein 2 (Homo sapiens), Q9UBB5; MBD2 binding to methylated oligonucleotide; inhibition, % at 4.4 µM; 0.31% of 370,000 active; in the data active means inhibition above about 13%
# Target sequence (Q9UBB5 whole entry, looked up, the tested form may be a part): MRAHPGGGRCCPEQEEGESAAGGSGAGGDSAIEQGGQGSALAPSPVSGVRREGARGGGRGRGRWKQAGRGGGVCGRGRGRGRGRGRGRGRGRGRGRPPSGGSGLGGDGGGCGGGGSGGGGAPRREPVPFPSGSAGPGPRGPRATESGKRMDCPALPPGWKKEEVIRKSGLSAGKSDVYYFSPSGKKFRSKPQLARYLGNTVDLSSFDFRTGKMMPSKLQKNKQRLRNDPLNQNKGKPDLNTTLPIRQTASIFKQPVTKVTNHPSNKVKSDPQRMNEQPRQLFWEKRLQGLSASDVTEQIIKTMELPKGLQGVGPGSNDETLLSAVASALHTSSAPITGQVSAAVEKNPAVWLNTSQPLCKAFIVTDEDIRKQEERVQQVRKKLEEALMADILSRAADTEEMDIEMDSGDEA
# Tn6 DDE FP = inhibitors of Tn6 peptide binding to fibrin DD(E), primary screen, biochemical, fluorescence polarization, human fibrin, Tn6 probe; Fibrin DD(E) TRITC-Tn6 fluorescence polarization displacement; Fibrinogen beta chain (Homo sapiens), P02675; 0.21% of 370,000 active; inhibition, % at 8.3 µM;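 active means inhibition above a per-campaign cutoff: mean of compounds within control limits plus 3 SD, cut at about 15% in these data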;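 further: 0% = median of all compound wells on the plate and 100% = blocking peptide control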
# UHRF1 MBD2 ctr = UHRF1 methylated DNA binding inhibitors, primary screen, counter-screen for MBD2 inhibitor project, biochemical, TR-FRET, human UHRF1, single concentration. UHRF1 binding to methylated oligo. inhibition, % at 4.4 µM. 0.75% of 370,000 active. E3 ubiquitin-protein ligase UHRF1 (Homo sapiens), Q96T88;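 further: UHRF1 SRA domain binding a hemimethylated CpG hairpin DNA probe; 0% = median of test compound wells and 100% = reference inhibitor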
# TDP2 inh = human TDP2 enzyme inhibitors, primary screen, biochemical, epi absorbance, recombinant enzyme. Tyrosyl-DNA phosphodiesterase 2 (Homo sapiens), O95551. T5PNP hydrolysis, p-nitrophenol absorbance 415 nm. AID 720702, 2013. inhibition, % at 12.8 µM. 0.34% of 370,000 active;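 active means inhibition above the mean of all tested compounds plus 3 SD, set per campaign, cut at about 25% in these data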;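 further: 0% = DMSO with enzyme and 100% = buffer with substrate but no TDP2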
#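 test system = human TDP2 enzyme | input = TDP2 enzyme at 120 nM final | medium = 50 mM Tris-HCl pH 7.5 with Mg2+, KCl, DTT, BSA | also added = T5PNP substrate, 5 mM | times = 2 h at 37 °C | technique = epi absorbance | benchmarks = high control without enzyme, low control DMSO plus TDP2 | replication = each compound tested once, singlicate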
# DDE Tn7 FP inh = inhibitors of Tn7 peptide binding to fibrin DD(E), primary screen, biochemical, fluorescence polarization, human fibrin, Tn7 probe. FP displacement of FITC-Tn7 peptide from fibrin DD(E); 0% = median of compound wells per plate. inhibition, % at 8.3 µM. 0.13% of 370,000 active;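 active means inhibition above the mean of compounds falling within the control limits plus 3 SD of them, cut at about 14% in these data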;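 further: 0% = plate median of compound wells and 100% = 10 µM Aha-Tn7 peptide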
#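 Measure: % inhibition scaled between sample-field median and high-control FP; Test system: human fibrin DD(E); Quantity: 2 µM final DD(E) protein; Doses: one dose, 8.3 µM nominal; Schedule: compound with protein 10 min, then 3 h after probe, room temperature; Detection: fluorescence polarization; Medium: Tris buffer with calcium and detergent, pH 7.8.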
# LEDGF integ inh = blockers of LEDGF/p75-dependent integrase strand transfer – biochemical, TR-FRET, high throughput, primary screen; inhibition, % at 3.7 µM; 0.64% of 370,000 active; HIV-1 integrase (with human LEDGF/p75); TR-FRET IN-LEDGF/p75 DNA integration, Eu/Cy5;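 active means inhibition above the screen-wide mean plus 3 SD, cut at about 13% in these data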;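 further: signal is the Cy5 over europium emission ratio at 671 and 618 nm; 0% = plate median of compound wells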
# UHRF1 DNA bind = UHRF1 methylated DNA binding inhibitors, counter-screen for MBD2 inhibitor project, biochemical, TR-FRET, human UHRF1 | UHRF1 binding to methylated oligonucleotide | shares compounds with MBD2 inh | AID 720530, 2013 | 25% of 1,000 active | inhibition, % at 4.4 µM;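 further: UHRF1 SRA domain binding a labeled hemimethylated CpG hairpin DNA; 0% = vehicle only and 100% = reference inhibitor with vehicle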
# MBD2 DBD conf = inhibitors of MBD2 binding to methylated DNA, confirmation, biochemical, TR-FRET, DNA-binding domain, human; TR-FRET MBD2-DBD binding to methylated oligonucleotide; 26% of 1,000 active; shares compounds with MBD2 inh; inhibition, % at 4.4 µM; AID 720531, 2013; in the data active means inhibition above about 14%
# The depositor's hits bear a star; x = no result given. Unless noted, no stated cut-off is given here; in the data, active means inhibition above about 21%; inactive means the rest.
SMILES,MBD2 inh,Tn6 DDE FP,UHRF1 MBD2 ctr,TDP2 inh,DDE Tn7 FP inh,LEDGF integ inh,UHRF1 DNA bind,MBD2 DBD conf
COc1ccccc1NS(=O)(=O)/C=C/c1ccccc1,14*,-9,4,-2,-5,-3,6,4
CCOC(=O)/C(C#N)=C1/C=CN(Cc2ccccc2)C=N1,-2,1,2,-3,2,2,x,x
CN(Cc1ccc(F)cc1)C(=O)c1cccc2c1C(=O)N(Cc1cccnc1)C2,6,-4,-1,0,-6,1,x,x
Cc1ccc(C)c(S(=O)(=O)N2CCCOC2CNC(=O)C(=O)NCCc2ccco2)c1 (centres undefined),15*,2,0,11,6,-2,2,4
C=C(C)Cn1c(COc2ccccc2)nnc1SCC(=O)O,15*,-1,0,3,-5,2,4,3
CCCCCCCCN1C(=O)[C@@H](CC(=O)NCCCCc2ccccc2)C[C@@]2(C(=O)OC)C1=C[C@H](C1CCCC1)O[C@@H]2C,0,-2,0,8,8,0,x,x
Cc1onc(-c2ccccc2)c1C(=O)Nc1sc2c(c1C(N)=O)CCC2,-2,-4,-3,3,-8,0,x,x
O=C(Nc1ccc(F)cc1)OCc1cn(Cc2ccc(F)c(F)c2)nn1,1,-2,4,5,-5,7,x,x
CC(C)(C)n1nnnc1C(c1ccc(C(F)(F)F)cc1)N(Cc1ccc(F)cc1)Cc1ccco1 (centres undefined),18*,1,4,-11,-3,0,9,1
CCOC(=O)C(Cc1ccc(NC(C)=O)cc1)N1C(=O)c2ccccc2C1=O (centres undefined),17*,-15,20,0,0,2,2,-1
O=C(CS(=O)CC(=O)N(c1ccccc1)C(C(=O)NC1CCCCC1)c1ccco1)Nc1ccc(F)cc1 (centres undefined),4,4,0,-6,8,-3,x,x
COC(=O)c1ccc2nc(C3CCCCC3)c(Cc3ccccc3)n2c1,6,1,20,-2,1,7,x,x
CCOc1ccc(CCN2C(=O)C(=O)N([C@@H](CC(C)C)CN3CCC[C@H]3CN3C(=O)C(=O)NC[C@@H]3CC(C)C)C[C@@H]2Cc2ccc(O)cc2)cc1,16*,0,22*,-8,1,2,4,5
CCCCCCCCN1C(=O)[C@@H](CC(=O)N2CCC(c3ccccc3)CC2)C[C@@]2(C(=O)OC)C1=C[C@H](COCc1ccccc1)O[C@@H]2C,-2,0,1,-3,0,2,x,x
COc1cc2nc(NCCCN3CCN(C)CC3)n3nc(-c4ccccc4)nc3c2cc1OC,48*,-37,49*,-6,-7,7,41*,42*
O=C(c1cc(Cl)ccc1F)N1CCCC(c2nc(-c3cccs3)no2)C1 (centres undefined),3,10,2,2,12,-5,x,x
CCNC(=O)C1(C)CCN(Cc2ccc(OC(F)(F)F)cc2)C1 (centres undefined),29*,3,1,-5,-5,0,11,6
O=C(Nc1nnc(CCN2CCCCC2)s1)c1ccccc1Cl,16*,-10,25*,-1,2,4,7,2
O=C(C(=O)N1CCC(CNS(=O)(=O)c2ccccc2)CC1)c1cc2ccccc2o1,-5,1,-1,6,3,-3,x,x
O=C(Nc1ccc(F)cc1)OCCN1C(=O)CCC12CCC(c1ccccc1)CC2 (centres undefined),5,1,0,12,2,-1,x,x
Brc1ccc(-c2nc(-c3ccccc3)no2)o1,4,-4,3,-7,0,0,x,x
O=S1(=O)CC(N2CCSCC2)CN1Cc1cn(Cc2ccc(C(F)(F)F)cc2)nn1 (centres undefined),-3,-2,6,-12,-4,4,x,x
CCN(C[C@H]1N[C@@](C)(C(=O)OC)[C@H]2C(=O)N(C)C(=O)[C@@H]12)C(=O)Nc1ccc(C(F)(F)F)cc1,15*,-4,22*,1,-1,1,8,3
O=C(Cc1coc2cc3c(cc12)CCC3)OCc1cc(=O)n2c(n1)sc1ccccc12,16*,-5,16,6,0,6,19,14*
CN(Cc1ccc(Cl)cc1)C(=O)c1ccc(S(=O)(=O)NCc2ccco2)cc1,37*,-1,5,-4,2,-6,6,1
SMILES,MBD2 inh,Tn6 DDE FP,UHRF1 MBD2 ctr,TDP2 inh,DDE Tn7 FP inh,LEDGF integ inh,UHRF1 DNA bind,MBD2 DBD conf
CC1CCCCC1NC(=O)CSc1nncs1 (centres undefined),14*,2,0,11,4,0,7,1
c1ccc2c(c1)c1c(c3ccccc32)CN2CCCC2C1 (centres undefined),36*,1,26*,0,-4,5,34*,49*
Cc1ccc(C)c(C(=O)OCC(=O)Nc2cccc(S(=O)(=O)NC3=NCCCCC3)c2)c1,17*,3,18,1,1,1,6,3
Cc1ccc(C(=O)N2CCC[C@@H]2C(=O)N2CCC[C@@H]2C(=O)NCc2ccccc2)cc1C,2,7,1,8,1,-1,x,x
NC(=O)[C@@H]1CCCN1C(=O)[C@H]1O[C@@H](n2ccc(N)nc2=O)[C@H](O)[C@@H]1O,3,9,-1,1,-2,3,x,x
CCCSc1nc(C)c(-c2csc(C(C#N)=C3CCCC3)n2)cc1C#N,16*,1,17,-4,-3,2,7,6
Oc1ccc(Br)cc1-c1cc(-c2ccccc2F)[nH]n1,0,7,-2,-8,3,-4,x,x
OCCOCCn1c(C(CO)Nc2nc(-c3cccc(Br)c3)cs2)nc2ccccc21 (centres undefined),4,-4,0,2,3,-1,x,x
COc1ccc(C2CC(=O)C(c3ccc(Cl)cc3)=CN2Cc2ccccc2)cc1 (centres undefined),4,-6,2,-4,-6,0,x,x
O=C(CCc1ccccc1)N[C@H]1[C@H](OCc2ccccc2)CCC[C@@]12C(=O)N(Cc1ccccc1)c1ccc(-c3ccsc3)cc12,15*,3,17,3,-4,2,15,9
CCN(CC)S(=O)(=O)c1ccc(N2CCOCC2)c(NC(=O)c2ccc(C#N)cc2)c1,14*,-5,25*,3,-1,0,9,5

# Assay outcomes (PubChem)
